From ChEMBL document CHEMBL1152933, “Synthesis and evaluation of novel 7-azaindazolyl-indolyl-maleimide derivatives as antitumor agents and protein kinase C inhibitors” (Bioorg Med Chem, 2009) come the findings set out here.

Experiment [1] can be described thus: Antiproliferative activity against human ECA109 cells after 48 hrs by MTT assay. The experiment is classed as functional, cell-based. Conditions: ECa-109, 48 h. A digest of the protocol:
(§1)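 MTT assay after 48 h incubation with compound. MTT (5.0 mg/mL stock in RPMI-1640) was added and incubated a further 4 h at 37 °C. Formazan was dissolved in DMSO and absorbance read at 570 nm. IC50 is the concentration giving 50% decrease in cell growth, computed from dose-effect analysis. Triplicate wells, three independent experiments, values are means.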
On the technique in general: Formazan colour is commonly taken as a measure of viable cells.

Another experiment concerns A549. The experiment is described as follows: Antiproliferative activity against human A549 cells after 48 hrs by MTT assay. The format is functional, cell-based. The following applies: A549, 48 h. The essentials: as §1
A further experiment deals with K562. In words: Antiproliferative activity against human K562 cells after 48 hrs by MTT assay. The format is functional, cell-based. Conditions: K562, 48 h. A digest of the protocol: as §1
For the next experiment, the system named is SMMC-7721. In words: Antiproliferative activity against human SMMC7721 cells after 48 hrs by MTT assay. The format is functional, cell-based. The following applies: SMMC-7721, 48 h. The essentials:
as §1

Experiment [2] is described as follows: Inhibition of PKC by […] assay. A digest of the protocol: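 Recombinant PKC was incubated with reaction mixture containing a fluorescent PepTag PKC-specific peptide substrate at 30 °C for 30 min, then stopped by boiling. Phosphorylated (−1) and nonphosphorylated (+1) peptide were separated on 0.8% agarose in 50 mM Tris-HCl pH 8.0 at 100 V for 15 min and visualized under UV. IC50 values are means of three experiments.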

A further experiment deals with KB. The experiment is described as follows: Antiproliferative activity against human KB cells after 48 hrs by MTT assay. The experiment is classed as functional, cell-based. The essentials:
as §1

A word on the IC50: it is the concentration at which inhibition is half-maximal. A high value points to a need for much substance. With `COc1ccc(N2C(=O)C(c3cn(C)c4ccccc34)=C(c3nn(CCCN4CCCCC4)c4ncccc34)C2=O)cc1`, the IC50 is 3.34 µM in experiment [1]; 30.3 µM in the experiment with A549; greater than 100 µM with K562; 1.74 µM in the experiment with SMMC-7721; greater than 10 µM in experiment [2]; 44 µM in the experiment with KB.

Regarding `CN(C)CCCn1nc(C2=C(c3cn(C)c4ccccc34)C(=O)N(c3ccccc3)C2=O)c2cccnc21`, the IC50 is 5.84 µM in experiment [1]; 13 µM in the experiment on A549; 1.7 µM in the experiment on K562; 31.2 µM with SMMC-7721; greater than 10 µM in experiment [2]; 14.1 µM in the experiment with KB.

As to `Cn1cc(C2=C(c3nn(CCCN4CCOCC4)c4ncccc34)C(=O)NC2=O)c2ccccc21`, the IC50 in experiment [1] is greater than 100 µM; in the experiment on A549, greater than 100 µM; in the experiment with K562, greater than 100 µM; in the experiment with SMMC-7721, greater than 100 µM; in experiment [2] it was 5.95 µM; with KB, greater than 100 µM.

As to `Cn1cc(C2=C(c3nn(CCCn4cncn4)c4ncccc34)C(=O)N(c3ccccc3)C2=O)c2ccccc21`, the IC50 was greater than 100 µM in experiment [1]; greater than 100 µM in the experiment on A549; greater than 100 µM in the experiment on K562; greater than 100 µM with SMMC-7721; greater than 10 µM in experiment [2]; greater than 100 µM in the experiment with KB.

With `Cn1cc(C2=C(c3nn(CCCN4CCCCC4)c4ncccc34)C(=O)N(c3ccccn3)C2=O)c2ccccc21`, the IC50 is 7.3 µM in experiment [1]; greater than 100 µM in the experiment with A549; greater than 100 µM with K562; greater than 100 µM in the experiment on SMMC-7721; greater than 10 µM in experiment [2]; greater than 100 µM in the experiment on KB.

For `Cn1cc(C2=C(c3n[nH]c4ncccc34)C(=O)NC2=O)c2ccccc21`, the IC50 was 46.1 µM in experiment [1]; greater than 100 µM with A549; greater than 100 µM in the experiment on K562; greater than 100 µM in the experiment on SMMC-7721; greater than 10 µM in experiment [2]; 62 µM in the experiment with KB.

As to `Cn1cc(C2=C(c3nn(CCn4ccnc4)c4ncccc34)C(=O)NC2=O)c2ccccc21`, the IC50 is greater than 100 µM in experiment [1]; greater than 100 µM with A549; greater than 100 µM with K562; greater than 100 µM in the experiment on SMMC-7721; 9.1 µM in experiment [2]; greater than 100 µM in the experiment with KB.

For the compound `CN(C)CCCn1nc(C2=C(c3cn(C)c4ccccc34)C(=O)NC2=O)c2cccnc21`, the IC50 in experiment [1] was greater than 100 µM; in the experiment with A549 it was greater than 100 µM; with K562, 50.4 µM; in the experiment with SMMC-7721, greater than 100 µM; in experiment [2], 0.72 µM; with KB, greater than 100 µM.

With `Cn1cc(C2=C(c3nn(CCCn4cccc4)c4ncccc34)C(=O)N(c3ccccc3)C2=O)c2ccccc21`, the IC50 is greater than 100 µM in experiment [1]; greater than 100 µM in the experiment on A549; 36.6 µM in the experiment on K562; greater than 100 µM in the experiment with SMMC-7721; greater than 10 µM in experiment [2]; greater than 100 µM in the experiment on KB.

With `O=C1NC(=O)C(c2c[nH]c3ccccc23)=C1c1c[nH]c2ccccc12` [RO-316233], the IC50 in experiment [1] is 83.5 µM; with A549 it was 56.6 µM; in the experiment with K562, 17.5 µM; with SMMC-7721, greater than 100 µM; in experiment [2] it was 0.35 µM; with KB, 53.8 µM.

Take `Cn1cc(C2=C(c3nn(CCCCn4ccnc4)c4ncccc34)C(=O)NC2=O)c2ccccc21`: the IC50 in experiment [1] was 23.5 µM; in the experiment with A549 it was 2.38 µM; with K562 it was 31.8 µM; with SMMC-7721, 29.2 µM; in experiment [2] it was 0.86 µM; in the experiment with KB, greater than 100 µM.

Regarding `Cn1cc(C2=C(c3nn(CCCn4ccnc4)c4ncccc34)C(=O)NC2=O)c2ccccc21`, the IC50 in experiment [1] is greater than 100 µM; in the experiment on A549, greater than 100 µM; with K562, 13.8 µM; with SMMC-7721 it was greater than 100 µM; in experiment [2], 0.9 µM; in the experiment on KB, greater than 100 µM.

As for `Cn1cc(C2=C(c3nn(CCCn4cncn4)c4ncccc34)C(=O)NC2=O)c2ccccc21`, the IC50 in experiment [1] was greater than 100 µM; in the experiment on A549, greater than 100 µM; in the experiment on K562, greater than 100 µM; in the experiment with SMMC-7721, greater than 100 µM; in experiment [2], 2.2 µM; in the experiment with KB, greater than 100 µM.

In the case of `Cn1cc(C2=C(c3nn(CCCn4ccnc4)c4ncccc34)C(=O)N(c3ccccc3)C2=O)c2ccccc21`, the IC50 was 1.44 µM in experiment [1]; 1.56 µM in the experiment with A549; 5.51 µM with K562; 34.8 µM in the experiment with SMMC-7721; greater than 10 µM in experiment [2]; 6.8 µM in the experiment with KB.

On to `Cn1cc(C2=C(c3nn(CCCCn4ccnc4)c4ncccc34)C(=O)N(c3ccccc3)C2=O)c2ccccc21`, for which the IC50 in experiment [1] was 7.54 µM; with A549, 21.7 µM; in the experiment with K562 it was 5.03 µM; in the experiment on SMMC-7721 it was 1.76 µM; in experiment [2], greater than 10 µM; in the experiment with KB, 47.3 µM.

With `Cn1cc(C2=C(c3nn(CCCO)c4ncccc34)C(=O)NC2=O)c2ccccc21`, the IC50 in experiment [1] is greater than 100 µM; in the experiment with A549, greater than 100 µM; with K562, 85.8 µM; in the experiment with SMMC-7721 it was greater than 100 µM; in experiment [2], 3.15 µM; in the experiment on KB it was greater than 100 µM.

Regarding `Cn1cc(C2=C(c3nn(CCCN4CCCCC4)c4ncccc34)C(=O)N(c3ccc(Cl)cc3)C2=O)c2ccccc21`, the IC50 was greater than 100 µM in experiment [1]; 28.7 µM in the experiment with A549; 1.8 µM with K562; greater than 100 µM in the experiment on SMMC-7721; greater than 10 µM in experiment [2]; greater than 100 µM in the experiment with KB.

Take `CN1CCN(CCCn2nc(C3=C(c4cn(C)c5ccccc45)C(=O)NC3=O)c3cccnc32)CC1`: the IC50 in experiment [1] was greater than 100 µM; with A549 it was greater than 100 µM; in the experiment on K562 it was 46.7 µM; in the experiment on SMMC-7721, greater than 100 µM; in experiment [2] it was 1.86 µM; in the experiment with KB, greater than 100 µM.

As for `Cn1cc(C2=C(c3n[nH]c4ncccc34)C(=O)N(c3ccccc3)C2=O)c2ccccc21`, the IC50 in experiment [1] is greater than 100 µM; in the experiment on A549, greater than 100 µM; in the experiment with K562, 3.26 µM; in the experiment on SMMC-7721 it was greater than 100 µM; in experiment [2], greater than 10 µM; with KB, greater than 100 µM.

Consider `Cn1cc(C2=C(c3nn(CCCN4CCCCC4)c4ncccc34)C(=O)N(c3cccc4ccccc34)C2=O)c2ccccc21`, for which the IC50 in experiment [1] was 1.83 µM; with A549, 2.82 µM; with K562, 3.18 µM; in the experiment with SMMC-7721 it was 0.22 µM; in experiment [2], greater than 10 µM; in the experiment with KB, 13.4 µM.

As for `Cn1cc(C2=C(c3nn(CCn4ccnc4)c4ncccc34)C(=O)N(c3ccccc3)C2=O)c2ccccc21`, the IC50 was 8.77 µM in experiment [1]; 43.1 µM with A549; 26.4 µM with K562; greater than 100 µM in the experiment on SMMC-7721; greater than 10 µM in experiment [2]; greater than 100 µM in the experiment with KB.

Regarding `Cn1cc(C2=C(c3nn(CCCn4cccc4)c4ncccc34)C(=O)NC2=O)c2ccccc21`, the IC50 was greater than 100 µM in experiment [1]; greater than 100 µM in the experiment with A549; 21.6 µM in the experiment with K562; greater than 100 µM in the experiment with SMMC-7721; 1.1 µM in experiment [2]; greater than 100 µM with KB.

In the case of `Cn1cc(C2=C(c3nn(CCCN4CCCCC4)c4ncccc34)C(=O)NC2=O)c2ccccc21`, the IC50 was 42.3 µM in experiment [1]; greater than 100 µM with A549; 5.96 µM in the experiment with K562; 7.67 µM in the experiment on SMMC-7721; 0.65 µM in experiment [2]; 98 µM in the experiment with KB.
